This is an account of results in ChEMBL document CHEMBL5335796, “Novel Psilocin Prodrugs with Altered Pharmacological Properties as Candidate Therapies for Treatment-Resistant Anxiety Disorders” (J Med Chem, 2024).

A short description of data set [1]: Drug metabolism in human liver microsomes assessed as psilocin formation at 2.5 uM after 120 mins by LC-MS analysis. The class given is ADME, Microsome. Conditions: 2 h. Put shortly:
(§1)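 2.5 μM compound in 50 mM potassium phosphate pH 7.4 with 3 mM MgCl2, 1 mM EDTA and an NADPH regenerating system. Incubated at 37 °C with human liver or intestinal S9 or microsomes (400 μg/mL protein) or 10% human AB serum. Acetonitrile quench, then LC-MS; psilocin concentration read at 120 min.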
A general note: Liver microsomes are a subcellular fraction often used to study metabolism.

A short description of data set [2]: Metabolic stability in human intestine S9 fraction assessed as half life at 2.5 uM measured upto 120 mins in presence of NADPH by LC-MS analysis. In kind it is ADME, subcellular. Conditions: s9, 2 h. Put shortly:
(§2)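 2.5 μM compound at 37 °C in 50 mM potassium phosphate pH 7.4 with 3 mM MgCl2, 1 mM EDTA and an NADPH regenerating system. […] Sampled at 0–120 min in 20-min steps, acetonitrile quench, LC-MS of parent. T1/2 from one-phase exponential decay fit.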

A short description of data set [3]: Metabolic stability in human liver microsomes assessed as half life at 2.5 uM measured upto 120 mins in presence of NADPH by LC-MS analysis. As to conditions: microsomes, 2 h, 2.5 µM. The class given is ADME, Microsome. Put shortly:
as §2

A short description of data set [4]: Drug metabolism in human intestine microsomes assessed as psilocin formation at 2.5 uM after 120 mins by LC-MS analysis. The class given is ADME, Microsome. As to conditions: 2 h. A digest of the protocol:
as §1

Data set [5] can be described thus: Metabolic stability in human intestine microsomes assessed as half life at 2.5 uM measured upto 120 mins in presence of NADPH by LC-MS analysis. Conditions: 2 h. The class given is ADME, Microsome. Put shortly:
as §2

Data set [6] in a line: Drug metabolism in human liver S9 fraction assessed as psilocin formation at 2.5 uM after 120 mins by LC-MS analysis. The class given is ADME, subcellular. As to conditions: s9, 2 h. Put shortly:
as §1

The nature of data set [7]: Drug metabolism in human serum assessed as psilocin formation at 2.5 uM after 120 mins by LC-MS analysis. As to conditions: 2 h. The class given is ADME, cell-free. Put shortly:
as §1

The nature of data set [8]: Metabolic stability in human serum assessed as half life at 2.5 uM measured upto 120 mins in presence of NADPH by LC-MS analysis. In kind it is ADME, cell-free. Conditions: 2 h. A digest of the protocol: as §2
Data set [9] can be described thus: Drug metabolism in human intestine S9 fraction assessed as psilocin formation at 2.5 uM after 120 mins by LC-MS analysis. The class given is ADME, subcellular. As to conditions: s9, 2 h. A digest of the protocol: as §1
The nature of data set [10]: Metabolic stability in human liver S9 fraction assessed as half life at 2.5 uM measured upto 120 mins in presence of NADPH by LC-MS analysis. The class given is ADME, subcellular. Conditions: s9, 2 h, 2.5 µM. A digest of the protocol:
as §2

Data set [11] is described as follows: Drug metabolism in po dosed C57BL/6 mouse assessed as psilocin formation measured upto 24 hrs by LC-MS analysis. The class given is ADME, organism-based. As to conditions: in vivo, dose 1-10 mg/kg.
Data set [12] can be described thus: Drug metabolism in C57BL/6 mouse assessed as psilocin formation at 10 mg/kg, po measured after 8 hrs by LC-MS analysis. Conditions: in vivo. The class given is ADME, organism-based.

Structures are written as SMILES.

As for `CN(C)CCc1c[nH]c2cccc(OC(=O)c3cccc(C(=O)Oc4cccc5[nH]cc(CCN(C)C)c45)c3)c12`, the Drug metabolism in [1], in data set [4], in data set [6], in [7] and in data set [9] was 0 µM throughout. Also, the t1/2 in data set [2] is recorded as 445 min; in data set [3], 241 min; in data set [5], 621 min; in data set [8] it was 101 min.

With `CCOC(=O)[C@@H](C)NP(=O)(Oc1ccccc1)Oc1cccc2c1c(CCN(C)C)cn2[Si](C(C)C)(C(C)C)C(C)C` (stereo not given in full), the Drug metabolism in [1] is 0.324 µM; in [4] it was 0 µM; in data set [6], 0.153 µM; in [7], 0 µM; in data set [9] it was 0.47 µM. For the same compound, the t1/2 in [2] worked out at 39 min; in data set [3], 22 min; in data set [10], 26 min; in data set [5], 29 min; in [8], 145 min.

`CN(C)CCc1cn(C(=O)OCc2ccccc2)c2cccc(OC(=O)OCc3ccccc3)c12`: the Drug metabolism entry in [11] is “Dose-Dependent Effect”; in data set [1], 0 µM; in data set [4] it was 0 µM; in data set [12], “Metabolite_Notdetected”; in data set [6] it was 0 µM; in data set [7] it was 0 µM. Moreover, the Drug metabolism in data set [9] was 0 µM. The t1/2 in data set [2] was 16 min; in [3] it was 52 min; in data set [10], 22 min; in data set [5], 13 min; in data set [8], 0.8 min.

`CC(C)[Si](C(C)C)(C(C)C)n1cc(CCN(C)C)c2c(OC(=O)Sc3ccccc3)cccc21`: the Drug metabolism in data set [1] was 0.206 µM; in data set [4], 0 µM; in [6] it was 0.133 µM; in [7], 0 µM; in data set [9], 0 µM. Besides, the t1/2 in data set [2] was determined as 24 min; in data set [3] it was 9 min; in data set [10] it was 7 min; in data set [5], 13 min; in data set [8] it was 32 min.

As to `COC(=O)c1cccc(C(=O)Oc2cccc3[nH]cc(CCN(C)C)c23)c1`, the Drug metabolism in [1] came to 0.919 µM; in data set [4], 0.241 µM; in data set [6] it was 0.451 µM; in [7] it was 3.148 µM; in [9] it was 0.166 µM. In addition, the t1/2 was 22 min in [3], 33 min in [10] and 33 min in data set [8].

For `CN(C)CCc1c[nH]c2cccc(OP(=O)(Oc3ccccc3)Oc3ccccc3)c12`, the Drug metabolism result in data set [11] was “Dose-Dependent Effect”; in data set [1], 0 µM; in [4] it was 0.076 µM; in data set [12] it was “Metabolite_Notdetected”; in [6], 0.073 µM; in [7] it was 0.069 µM. Moreover, the Drug metabolism in data set [9] is 0 µM. In addition, the t1/2 is 52 min in data set [2], 43 min in data set [3], 96 min in [10] and 28 min in data set [5].

Regarding `CN(C)CCc1c[nH]c2cccc(O[Si](c3ccccc3)(c3ccccc3)C(C)(C)C)c12`, the Drug metabolism in data set [1], in [4], in data set [6], in [7] and in [9] was 0 µM in each case. For the same compound, the t1/2 in data set [3] is 229 min; in data set [10], 391 min.

For the compound `CCC(=O)OCOc1cccc2c1c(CCN(C)C)cn2C(=O)CC`, the Drug metabolism in data set [1] is 0.001 µM; in data set [4], 0 µM; in data set [6], 0 µM; in [7], 0 µM; in data set [9], 0 µM. Further, the t1/2 in data set [2] turned out to be 52 min; in [3], 13 min; in [10], 16 min; in data set [5] it was 22 min; in data set [8], 0.8 min.

Turning to `CC(C)[Si](C(C)C)(C(C)C)n1cc(CCN(C)C)c2c(OC(=O)OCC3CC3)cccc21`, the Drug metabolism is 0.186 µM in [1]; 0.096 µM in data set [4]; 0.072 µM in [6]; 0 µM in data set [7]; 0.018 µM in data set [9]. Further, the t1/2 in [2] was 24 min; in data set [3] it was 31 min; in data set [10], 49 min; in [5], 24 min; in data set [8], 26 min.

On to `CC(C)[Si](C(C)C)(C(C)C)n1cc(CCN(C)C)c2c(OC(=O)c3ccc(Br)cc3)cccc21`, for which the Drug metabolism in data set [1] was 1.659 µM; in [4], 0.887 µM; in data set [6] it was 0.656 µM; in data set [7] it was 0 µM; in data set [9], 0.195 µM. The t1/2 in data set [2] is listed as 16 min; in data set [3], 25 min; in [10], 15 min; in [5] it was 11 min.

Turning to `COCCOCCOCC(=O)Oc1cccc2[nH]cc(CCN(C)C)c12`, the Drug metabolism in [1] was 0.494 µM; in data set [4], 0 µM; in data set [6], 0 µM; in data set [7], 0 µM; in data set [9] it was 0 µM. Besides, the t1/2 in data set [2] came out at 72 min; in data set [3], 5 min; in data set [10] it was 16 min; in data set [5], 60 min; in data set [8], 0.8 min.

In the case of `CCC(=O)Oc1cccc2c1c(CCN(C)C)cn2[Si](C(C)C)(C(C)C)C(C)C`, the Drug metabolism was found to be 0.244 µM in data set [1]; 0.053 µM in data set [4]; 0.204 µM in [6]; 0 µM in [7]; 0 µM in [9]. For the same compound, the t1/2 is listed as 2 min in data set [2]; 2 min in data set [3]; 3 min in data set [10]; 2 min in [5]; 49 min in [8].

As for `CN(C)CCc1c[nH]c2cccc(OC(=O)OCC(Cl)(Cl)Cl)c12`, the Drug metabolism in data set [1] worked out at 0.057 µM; in data set [4], 0 µM; in [6], 0.133 µM; in data set [7], 0 µM; in data set [9], 0 µM. Further, the t1/2 in [2] was determined as 221 min; in data set [3], 277 min; in data set [5], 150 min; in [8], 182 min.

As to `CN(C)CCc1c[nH]c2cccc(OP3(=O)OCC(C)(C)CO3)c12`, the Drug metabolism in [1] was determined as 0 µM; in [4] it was 0 µM; in [6] it was 0.011 µM; in data set [7], 0 µM; in [9], 0 µM.

On to `CC(C)[Si](C(C)C)(C(C)C)n1cc(CCN(C)C)c2c(OCc3ccc(F)cc3)cccc21`, for which the Drug metabolism in [1], in [4], in data set [6], in [7] and in [9] was 0 µM each time. Besides, the t1/2 was 64 min in data set [2], 27 min in data set [3], 60 min in data set [10] and 50 min in data set [5].

Regarding `CC(C)[Si](Oc1cccc2[nH]cc(CCN(C)C)c12)(C(C)C)C(C)C`, the Drug metabolism result in [11] is “Dose-Dependent Effect”; in data set [1], 0 µM; in data set [4], 0 µM; in [12], “Metabolite_Notdetected”; in [6], 0 µM; in data set [7], 0.142 µM. For the same compound, the Drug metabolism in [9] turned out to be 0 µM. Besides, the t1/2 is listed as 57 min in data set [2], 104 min in data set [3], 96 min in data set [10] and 27 min in data set [5].
